Data on eight compounds can be found in ChEMBL document CHEMBL1122395, “Tetracyclic chromophoric analogues of actinomycin D: synthesis, structure elucidation and interconvertibility from one form to another, antitumor activity, and structure-activity relationships” (1983).

Test [1] deals with P388. The experiment in a line: Percent increase in life span observed in P-388 cells infected male CDF1 hybrid mice after intraperitoneal administration at 600 ug/kg optimal dose. The class given is functional, Mus musculus. Summed up: (§1)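 Male CDF1 mice, seven per group, given 10^6 P388 cells ip on day 0. Drugs were given ip in 10% Me2SO-saline on days 1, 5 and 9, with solutions kept at 0-4 °C, protected from light and checked for homogeneity by HPLC. A range of doses was run and the optimal nontoxic dose reported. Read-outs were median survival time, percent increase in life span, and cures (over-60-day survivors, average of two experiments).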

Test [2] concerns CCRF-CEM. The experiment in a line: Growth inhibitory activity against human lymphoblastic leukemia cells(CCRF-CEM). As to conditions: read-out: ID50 (the source's name). The class given is functional. Summed up: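 Log-phase human lymphoblastic leukemia CCRF-CEM cells grown in suspension culture. Compounds dissolved in Me2SO, final growth medium contained 5% Me2SO. Test solutions kept at 0-4 °C, protected from light, homogeneity checked by HPLC before testing. ID50 reported in ng/mL.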

Test [3] is filed under the species Mus musculus. The experiment in a line: Male CDF1 hybrid treated mice out of seven which survived over 60 days after the treatment. The class given is functional. The procedure, abridged: as §1
Test [4] relates to P388. The experiment in a line: Median survival time observed in P-388 cells infected male CDF1 hybrid mice after intraperitoneal administration at 600 ug/kg optimal dose. The class given is functional, Mus musculus. Summed up:
as §1

Test [5] concerns Nucleic Acid. The experiment in a line: Melting temperature of DNA-drug complex minus melting temperature of purified calf-thymus DNA. The class given is functional. As to conditions: Bos taurus.
Test [6] relates to P388. The test can be described thus: Percent increase in life span observed in P-388 cells infected male CDF1 hybrid mice after intraperitoneal administration at 900 ug/kg optimal dose. The class given is functional, Mus musculus. The procedure, abridged:
as §1

Test [7] relates to P388. The experiment in a line: Median survival time observed in P-388 cells infected male CDF1 hybrid mice after intraperitoneal administration at 900 ug/kg optimal dose. The class given is functional, Mus musculus. The procedure, abridged: as §1
The test system of test [8] is P388. The test can be described thus: Percent increase in life span observed in P-388 cells infected male CDF1 hybrid mice after intraperitoneal administration at 450 ug/kg optimal dose. The class given is functional, Mus musculus. The procedure, abridged:
as §1

In test [9] the test system is P388. The experiment in a line: Median survival time observed in P-388 cells infected male CDF1 hybrid mice after intraperitoneal administration at 450 ug/kg optimal dose. The class given is functional, Mus musculus. The procedure, abridged: as §1
Test [10] deals with P388. The experiment in a line: Percent increase in life span observed in P-388 cells infected male CDF1 hybrid mice after intraperitoneal administration at 1800 ug/kg optimal dose. The class given is functional, Mus musculus. Summed up:
as §1

Test [11] deals with P388. The test can be described thus: Median survival time observed in P-388 cells infected male CDF1 hybrid mice after intraperitoneal administration at 1800 ug/kg optimal dose. The class given is functional, Mus musculus. The procedure, abridged:
as §1

Test [12] has as its system P388. The test can be described thus: Percent increase in life span observed in P-388 cells infected male CDF1 hybrid mice after intraperitoneal administration at 1200 ug/kg optimal dose. The class given is functional, Mus musculus. Summed up:
as §1

Test [13] relates to P388. The experiment in a line: Median survival time observed in P-388 cells infected male CDF1 hybrid mice after intraperitoneal administration at 1200 ug/kg optimal dose. The class given is functional, Mus musculus. Summed up: as §1

In brackets after ≈: the same amount, converted by molar mass.

As a reminder, the ILS is the gain in survival time of treated over control animals, in per cent. A high value points to much gain in survival. Compound `Cc1ccc(C(=O)N[C@@H]2C(=O)N[C@H](C(C)C)C(=O)N3CCC[C@H]3C(=O)N(C)CC(=O)N(C)[C@@H](C(C)C)C(=O)O[C@@H]2C)c2c1Oc1c(c(C(=O)N[C@@H]3C(=O)N[C@H](C(C)C)C(=O)N4CCC[C@H]4C(=O)N(C)CC(=O)N(C)[C@@H](C(C)C)C(=O)O[C@@H]3C)c3nc(-c4ccccc4)c(=O)oc3c1C)N2` gave an ILS in [1] of 309%. Also, the IC50 in [2] is 0.44 µg/mL (≈ 0.321 µM). The Cures in test [3] was determined as 2. Also, the MST in test [4] was 45 days.

The term ΔTm denotes the shift of the melting midpoint relative to a reference. On to `Cc1c2oc3c(C)c(O)c(N)c(C(=O)N[C@H]4C(=O)N[C@@H](C(C)C)C(=O)N5CCC[C@H]5C(=O)N(C)CC(=O)N(C)[C@H](C(C)C)C(=O)O[C@H]4C)c3nc-2c(C(=O)N[C@@H]2C(=O)N[C@H](C(C)C)C(=O)N3CCC[C@@H]3C(=O)N(C)CC(=O)N(C)[C@@H](C(C)C)C(=O)O[C@@H]2C)cc1=O`, for which the ΔTm in test [5] is 6.7 °C.

The compound `Cc1ccc(C(=O)N[C@@H]2C(=O)N[C@H](C(C)C)C(=O)N3CCC[C@H]3C(=O)N(C)CC(=O)N(C)[C@@H](C(C)C)C(=O)O[C@@H]2C)c2c1Oc1c(c(C(=O)N[C@@H]3C(=O)N[C@H](C(C)C)C(=O)N4CCC[C@H]4C(=O)N(C)CC(=O)N(C)[C@@H](C(C)C)C(=O)O[C@@H]3C)c3nc(-c4ccc(Cl)cc4)c(=O)oc3c1C)N2` had an ILS in test [1] of 164%. For the same compound, the IC50 in test [2] worked out at 1.6 µg/mL (≈ 1.14 µM). The same compound showed a Cures in test [3] of 0. Moreover, the MST in test [4] came out at 29 days.

For `Cc1c2oc3c(C)c4oc(-c5c(F)c(F)c(F)c(F)c5F)nc4c(C(=O)N[C@@H]4C(=O)N[C@H](C(C)C)C(=O)N5CCC[C@H]5C(=O)N(C)CC(=O)N(C)[C@@H](C(C)C)C(=O)O[C@@H]4C)c3nc-2c(C(=O)N[C@@H]2C(=O)N[C@H](C(C)C)C(=O)N3CCC[C@H]3C(=O)N(C)CC(=O)N(C)[C@@H](C(C)C)C(=O)O[C@@H]2C)cc1=O`, in test [2], the IC50 amounted to 0.63 µg/mL (≈ 0.435 µM). Further, the Cures in [3] amounted to 1. The same compound returned an ILS in [6] of 172%. The MST in test [7] is 3 days.

In test [8], `Cc1nc2c(C(=O)N[C@@H]3C(=O)N[C@H](C(C)C)C(=O)N4CCC[C@H]4C(=O)N(C)CC(=O)N(C)[C@@H](C(C)C)C(=O)O[C@@H]3C)c3nc4c(C(=O)N[C@@H]5C(=O)N[C@H](C(C)C)C(=O)N6CCC[C@H]6C(=O)N(C)CC(=O)N(C)[C@@H](C(C)C)C(=O)O[C@@H]5C)cc(=O)c(C)c-4oc3c(C)c2o1` displayed an ILS of 182%. Besides, in [9], the MST came to 31 days. For the same compound, in [2], the IC50 came to 0.23 µg/mL (≈ 0.178 µM). This compound also returned a Cures in [3] of 1.

The compound `Cc1ccc(C(=O)N[C@@H]2C(=O)N[C@H](C(C)C)C(=O)N3CCC[C@H]3C(=O)N(C)CC(=O)N(C)[C@@H](C(C)C)C(=O)O[C@@H]2C)c2c1Oc1c(c(C(=O)N[C@@H]3C(=O)N[C@H](C(C)C)C(=O)N4CCC[C@H]4C(=O)N(C)CC(=O)N(C)[C@@H](C(C)C)C(=O)O[C@@H]3C)c3nc(-c4c(F)c(F)c(F)c(F)c4F)c(=O)oc3c1C)N2` displayed an ILS in test [10] of 186%. Besides, the IC50 in test [2] is 0.64 µg/mL (≈ 0.438 µM). In test [3], this compound returned a Cures of 1. Besides, the MST in [11] was determined as 31.5 days.

In turn, `Cc1ccc(C(=O)N[C@@H]2C(=O)N[C@H](C(C)C)C(=O)N3CCC[C@H]3C(=O)N(C)CC(=O)N(C)[C@@H](C(C)C)C(=O)O[C@@H]2C)c2c1Oc1c(c(C(=O)N[C@@H]3C(=O)N[C@H](C(C)C)C(=O)N4CCC[C@H]4C(=O)N(C)CC(=O)N(C)[C@@H](C(C)C)C(=O)O[C@@H]3C)c3nc(-c4ccccc4Cl)c(=O)oc3c1C)N2` displayed an ILS in test [12] of 172%. In test [13], this compound came in with an MST of 30 days. The IC50 in test [2] was found to be 1.8 µg/mL (≈ 1.28 µM). The Cures in [3] amounted to 1.

`Cc1ccc(C(=O)N[C@@H]2C(=O)N[C@H](C(C)C)C(=O)N3CCC[C@H]3C(=O)N(C)CC(=O)N(C)[C@@H](C(C)C)C(=O)O[C@@H]2C)c2c1Oc1c(c(C(=O)N[C@@H]3C(=O)N[C@H](C(C)C)C(=O)N4CCC[C@H]4C(=O)N(C)CC(=O)N(C)[C@@H](C(C)C)C(=O)O[C@@H]3C)c3nc(-c4ccc5ccccc5c4)c(=O)oc3c1C)N2`: the increase in life span (ILS) in [12] came out at 136%. In test [13], this compound returned an MST of 26 days. In [2], the IC50 was found to be 1 µg/mL (≈ 0.703 µM). In addition, in test [3], the Cures is reported as 0.
